# Source: PubChem
# KCNK3 inh = human KCNK3 channel inhibition, primary screen | CHO-KCNK3 thallium flux, FluxOR fluorescence; active compounds read low | B-score at 10 µM | actives 0.84% (n = 340,000) | AID 602410;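 active = B-score under library mean minus 4 SD, starting fluorescence ratio at most library mean plus 5 SD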;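 note: more negative B-score means stronger inhibition of thallium flux through KCNK3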
# KCNK9 block = blocks the human KCNK9 two-pore domain potassium channel; AID 488922; B-score at 10 µM; HEK293 KCNK9, FluxOR thallium flux fluorescence; active compounds read low; actives 1.2% (n = 310,000);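 active = ratio B-score over 3 SD below the library mean, with starting fluorescence within 5 SD of its mean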;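 note: negative B-score means less thallium flux so channel inhibition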
# Target sequence (Q9NPC2 whole entry, looked up, the tested form may be a part): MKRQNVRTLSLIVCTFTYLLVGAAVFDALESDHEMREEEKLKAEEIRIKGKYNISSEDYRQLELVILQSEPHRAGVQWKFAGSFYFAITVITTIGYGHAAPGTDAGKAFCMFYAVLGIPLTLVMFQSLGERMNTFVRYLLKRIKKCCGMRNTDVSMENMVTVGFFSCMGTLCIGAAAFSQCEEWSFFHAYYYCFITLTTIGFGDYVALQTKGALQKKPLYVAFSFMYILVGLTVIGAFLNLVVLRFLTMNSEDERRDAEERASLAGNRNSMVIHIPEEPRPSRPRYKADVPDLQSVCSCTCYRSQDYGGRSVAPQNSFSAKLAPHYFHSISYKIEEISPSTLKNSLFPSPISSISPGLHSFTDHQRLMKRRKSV
# KCNQ1 inh = blocks the human KCNQ1 potassium channel. B-score at 10 µM. AID 2642. CHO-K1 KCNQ1, FluxOR thallium flux fluorescence; active compounds read high. actives 1.3% (n = 310,000). P51787;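 active = compounds whose thallium flux B-score, printed positive for inhibition, exceeds three library SD while starting fluorescence stays within three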;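 note: channel opened by potassium depolarization with thallium stimulus after 20 min compound exposure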
# hERG protect = compounds protecting human hERG from proarrhythmic drug block; Q12809; CHO-hERG, FluxOR thallium flux, dofetilide IC70 present; activation (rescue from dofetilide block), less the hit threshold, % at 10 µM; actives 0.51% (n = 310,000);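 active = activation above the mean of controls blocked by dofetilide plus 5 SD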;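 note: thallium influx through hERG after potassium depolarization seen as dye fluorescence rise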
# Kir21 block = Kir2.1 (mouse) channel inhibition; actives 0.85% (n = 310,000); AID 1672; B-score at 10 µM; HEK293-Kir2.1, FluxOR thallium flux fluorescence; active compounds read low;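 active = fluorescence ratio B-score at or below minus 3 SD of library scores, with starting-brightness B-score within 2 SD, cut at about -4.2 in these data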;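 note: channel flux triggered by added potassium and thallium sulfate stimulus; B-score of peak minus minimum fluorescence over baseline after thallium stimulus; more negative B-score means stronger Kir2.1 block with less thallium influx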
# KCNQ1 pot = potentiates or activates the human KCNQ1 potassium channel; CHO-K1 KCNQ1, thallium flux FluxOR fluorescence; active compounds read high; B-score at 10 µM; actives 0.35% (n = 310,000);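 active = fluorescence ratio B-score, a plate-corrected score, at least three library SD, with initial intensity B-score within 5 SD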
#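 assay system = KCNQ1-transfected CHO-K1 cells | medium = assay buffer with matched DMSO | probe or stimulus = depolarizing K+/Tl+ stimulus, K2SO4 and Tl2SO4 each 12.5 mM in 5x stock | dosing = single dose | incubation = dye 90 min, compound 20 min, room temperature | detection = kinetic FluxOR fluorescence, 10 s baseline plus 110 s post-stimulus | evaluation = ratio B score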
# KCNK3 inh conf = human KCNK3 channel inhibition, confirmation assay. shares compounds with KCNK3 inh. CHO-KCNK3 thallium flux, FluxOR fluorescence; 0% buffer, 100% carvedilol maximal block. ratio percent of control, % at 10 µM. actives 99% (n = 2,400);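 active = ratio percent of control, averaged over triplicates, above buffer control mean plus 5 SD, cut at about 64% in these data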;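 note: ratio is the fluorescence rise from min to max over baseline after thallium stimulus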
# KCNK3 uninduced = counter-screen for KCNK3 inhibitors: effect in non-induced cells; shares compounds with KCNK3 inh; non-induced KCNK3 parental cells, FluxOR thallium flux; active compounds read low; thallium flux ratio (lower = more inhibition) at 10 µM; actives 40% (n = 2,400);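 active = thallium flux ratio, averaged over three wells, more than 5 SD below the buffer control mean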;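 note: host cells are CHO cells without KCNK3 induction; ratio is peak minus trough fluorescence over baseline then normalized to buffer controls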
# Active calls of the source: *; i = inactive; . = no result shown. In the library only some 3.7% were active in any assay of this set; here they are far more common.
SMILES,KCNK3 inh,KCNK9 block,KCNQ1 inh,hERG protect,Kir21 block,KCNQ1 pot,KCNK3 inh conf,KCNK3 uninduced
CCOC(=O)CC1COCCN1C(=O)c1cc(COc2ccc(F)cc2Cl)on1 (stereo unspecified),i,i,i,-13.1,1.29,i,.,.
C/C(=N\NC(=O)C1(C)CC1(Br)Br)c1cccc(NC(=O)c2ccc(C)o2)c1 (stereo unspecified),-9.62*,i,i,-14.4,-1.61,i,107.7*,0.139*
c1ccc(CNc2nc(N3CCN(Cc4ccccc4)CC3)nc3ccccc23)cc1,-10.1*,i,12*,-28.0,-0.12,i,113.3*,i
N#Cc1ccc(/C=C\c2nccc3c2[nH]c2ccccc23)cc1,-9.95*,i,i,-14.3,-0.39,i,116.3*,0.158*
CCn1c(SCC(=O)NC(C)c2ccccc2)nc2ccccc21 (stereo unspecified),i,i,i,-9.2,-3.42,i,.,.
CN(C(=O)c1ccc(NC(=O)Cc2cccc(NC(=O)C3CCCN(C(=O)CCc4ccccc4)C3)c2)cc1)C1CC1 (stereo unspecified),i,.,.,.,.,.,.,.
COc1ccccc1C(=O)NCCC(=O)N1CCCC(C(F)(F)F)C1 (stereo unspecified),-9.51*,i,i,-0.2,-0.49,i,77.3*,i
COCCOC(=O)C1=C(C)N=C2SCCC(=O)N2C1/C=C/c1ccccc1 (stereo unspecified),-13.5*,i,i,-6.2,0.76,i,105.0*,0.157*
CC(c1ccon1)N(C)Cc1cn(C)nc1-c1cccc(Cl)c1 (stereo unspecified),i,i,i,-10.2,0.51,i,.,.
COc1ccc(S(=O)(=O)NCc2ccc(C(=O)N3CCc4ccccc4C3)cc2)cc1,i,i,i,-11.9,-0.61,i,.,.
CC1=CC(C)(C)N(C(=O)CCl)c2cc(C)ccc21,i,i,i,-18.9,-2.72,i,.,.
COc1cc(Nc2nc3ccccc3nc2NS(=O)(=O)c2ccc([N+](=O)[O-])cc2)cc(OC)c1OC,-12.2*,i,10*,-13.2,2.39,i,129.3*,0.123*
Oc1ccccc1-c1nc(N2CCN(Cc3ccccc3)CC2)c2ccccc2n1,-11.7*,-7.1*,i,-3.9,-0.01,i,100.0*,i
N#CCC(=O)NNc1c([N+](=O)[O-])cc(C(F)(F)F)cc1[N+](=O)[O-],i,i,i,-5.3,-0.35,i,.,.
COC(=O)C1=C(C)N=C2SCCC(=O)N2C1c1ccc(C(=O)OC)cc1 (stereo unspecified),-8.91*,i,i,-9.8,0.87,i,78.3*,0.153*
COc1ccc(CNc2oc(Cc3cccc4ccccc34)nc2C#N)cc1,-13.5*,i,i,-8.6,-2.18,i,90.7*,0.152*
O=C(NCc1ccncc1)C(=O)N/N=C/c1cccnc1,i,i,i,-4.6,-0.04,i,.,.
COc1ccc(CNC(=O)COC(=O)Cc2ccc(Br)cc2)cc1,i,.,.,.,.,.,.,.
CC(C)(C)c1ccc(C(=O)CCC(=O)OCC(=O)NCCc2ccc(S(N)(=O)=O)cc2)cc1,i,.,.,.,.,.,.,.
COc1ccc(/C(C)=N/N2C(=O)c3ccccc3NC2c2ccc(O)c(OC)c2)cc1 (stereo unspecified),-9.26*,i,i,-12.1,0.27,i,99.3*,i
Cc1ccc2cc3c(=O)n(C)cc(C=O)c3nc2c1,i,.,.,.,.,.,.,.
O=C(CO/N=C/c1cccc([N+](=O)[O-])c1)Nc1ccc2ccccc2c1,-9.22*,i,i,3.2,-0.8,i,98.3*,i
O=S(=O)(Nc1ccccc1)c1ccc(-c2cnc(C3CC3)o2)cc1,i,i,i,-7.1,-0.11,i,.,.
CCC(C)(C)NC(=O)C(c1cccn1C)N(Cc1ccc(OC)cc1)C(=O)Cn1nnc2ccccc21 (stereo unspecified),i,i,i,-8.7,1.6,i,.,.
